These results are taken from ChEMBL document CHEMBL1275406, “Comparison of the antimicrobial effects of chlorine, silver ion, and tobramycin on biofilm” (2008).

The source made the active and inactive calls. The calls are words filed in the database; no cut-off is given here.

Test [1] has as its system Pseudomonas aeruginosa. Kind of test: Antimicrobial activity against Pseudomonas aeruginosa PAO1 assessed as log reduction in bacterial count at 10 mg/L after 50 mins by plate count method. Format: functional. In a few lines: (§1)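 P. aeruginosa PAO1 biofilm grown on reactor coupons (24 h batch in 1/100-strength TSB, room temp, 100 rpm, then 24 h continuous flow in 1/300-strength TSB). Coupons rinsed and soaked unstirred in 10 mg/liter agent. Biofilm removed by sonication/vortexing in PBS. Counts by plate count (24 h, 37°C), CTC (1.6 μg/ml) or Syto9/propidium iodide stain on filtered cells, each normalized to DAPI total and to untreated biofilm; log10 reduction.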

Test [2] concerns Pseudomonas aeruginosa. As to the kind of experiment: Antimicrobial activity against Pseudomonas aeruginosa PAO1 assessed as log reduction in bacterial count at 10 mg/L after 50 mins by BacLight Live/Dead staining. Format: functional. The method, boiled down: as §1
Test [3] concerns Pseudomonas aeruginosa. As to the kind of experiment: Antimicrobial activity against Pseudomonas aeruginosa PAO1 grown as planktonic cells assessed as concentration and time required inactivate 2 log bacterial cells. Format: functional. The method, boiled down: (§2)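 Washed overnight PAO1 cultures at 10^6 CFU/ml in 50 ml, exposed to agent at 1 or 10 mg/liter (data averaged) in capped flasks with slow magnetic stirring. Survival by plate count only. Log10 reduction plotted against CT (mg·min/liter); CT90 or 2-log CT read or extrapolated from the curve.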

The subject of test [4] is Pseudomonas aeruginosa. Kind of test: Antimicrobial activity against Pseudomonas aeruginosa PAO1 grown as planktonic cells assessed as concentration and time required inactivate 1 log bacterial cells. It is filed as functional. In a few lines: as §2
Test [5] deals with Pseudomonas aeruginosa. Kind of test: Antimicrobial activity against Pseudomonas aeruginosa PAO1 grown as biofilm assessed as membrane integrity by BacLight Live/Dead staining. It is filed as functional. The method, boiled down: (§3)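 P. aeruginosa PAO1 reactor-grown biofilm coupons soaked in 10 mg/liter agent without stirring. Coupons stained 1 h in the dark with BacLight Syto9/propidium iodide or CTC (1.6 μg/ml, 37°C) plus DAPI (10 μg/ml), then imaged by confocal microscopy. Ratios are read at the point where plate-count culturability fell to 60%, normalized to untreated biofilm.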

Test [6] has as its system Pseudomonas aeruginosa. Kind of test: Antimicrobial activity against Pseudomonas aeruginosa PAO1 grown as biofilm assessed as concentration and time required inactivate 2 log bacterial cells. Format: functional. In a few lines: (§4)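 PAO1 biofilm grown 24 h batch then 24 h continuous flow on coupons, exposed to 10 mg/liter agent unstirred. Biofilm dislodged by sonication/vortexing, plate counted after 24 h at 37°C in triplicate. Log10 reduction plotted against concentration × contact time; CT for 2-log inactivation taken by extrapolating the curve. Experiments repeated 2–3 times.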

The subject of test [7] is Pseudomonas aeruginosa. Kind of test: Antimicrobial activity against Pseudomonas aeruginosa PAO1 grown as biofilm assessed as respiratory activity by CTC-DAPI staining. Format: functional, organism-based. In a few lines:
as §3

In test [8] the test system is Pseudomonas aeruginosa. Kind of test: Antimicrobial activity against Pseudomonas aeruginosa PAO1 assessed as log reduction in bacterial count at 10 mg/L after 50 mins by CTC staining. It is filed as functional. The method, boiled down: as §1
For test [9], the system named is Pseudomonas aeruginosa. As to the kind of experiment: Ratio of antimicrobial activity against Pseudomonas aeruginosa PAO1 grown as biofilm assessed as concentration and time required inactivate 2 log bacterial cells to antimicrobial activity against Pseudomonas aeruginosa PAO1 grown as planktonic cells assessed as concentration and time required inactivate 2 log bacterial cells. Format: functional. The method, boiled down:
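Ratio computed as biofilm CT over planktonic CT for 2-log inactivation of PAO1. Biofilm values come from coupons exposed to 10 mg/liter agent. Planktonic values come from 10^6 CFU/ml suspensions exposed to 1 or 10 mg/liter. Both were measured by plate count.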

Test [10] relates to Pseudomonas aeruginosa. As to the kind of experiment: Antimicrobial activity against Pseudomonas aeruginosa PAO1 grown as biofilms. It is filed as functional, organism-based. The method, boiled down: as §4

As for `NC[C@H]1O[C@H](O[C@H]2[C@H](O)[C@@H](O[C@H]3O[C@H](CO)[C@@H](O)[C@H](N)[C@H]3O)[C@H](N)C[C@@H]2N)[C@H](N)C[C@@H]1O` [TOBRAMYCIN], the results for the FC in the test on Pseudomonas aeruginosa [1], with Pseudomonas aeruginosa [2] and with Pseudomonas aeruginosa [8] were 1.5, 0.2 and 0.9, respectively. Moreover, the Activity was determined as 30 mg·min/L with Pseudomonas aeruginosa [3], 20 mg·min/L in the test on Pseudomonas aeruginosa [4], 70% in the test with Pseudomonas aeruginosa [5] and 1000 mg·min/L in the test on Pseudomonas aeruginosa [6]. Also, the outcome in the test on Pseudomonas aeruginosa [7] and in the test with Pseudomonas aeruginosa [10] was Active. Besides, the Ratio with Pseudomonas aeruginosa [9] is 33.
